Measurements from different studies.
Lines come from different studies, so protocols differ.
Target: Cyclin-dependent kinase 11B (CDK11B, Homo sapiens, UniProt P21127)
Method: competition with immobilised ligand

Structure (SMILES)	effect on	concentration	remaining binding [%]
Cc1c(NC(=O)c2cc(C(N)=O)nc3cc(F)ccc23)c(C(F)(F)F)nn1Cc1ccc(C#N)cc1	cell-free assay	1 µM	94
CNC(=O)[C@@H]1CC[C@@H](n2c(-c3ccc4cnccc4c3)nc3ccc(C(=O)NCc4cccc(C(N)=O)c4)cc32)C1	binding	1 µM	100
N[C@H]1CCN(c2nccc(-c3cnn4ncccc34)n2)C1	binding	1 µM	100
COc1ccc2cc(OCC3(C(=O)O)CN(C(=O)c4ccc(F)cc4)C3)ccc2c1	cell-free assay	1 µM	100
CC1CCCN1c1nccc(-c2cnn3ncccc23)n1 (stereo not drawn)	binding	1 µM	100
O=C(c1ccc(Nc2ncc(Cl)c(-c3cc4ccccc4s3)n2)cc1)N1CCC(N2CCCC2)CC1	binding	1 µM	80
C=CC(=O)N1CCC(C(=O)NCC(=O)N2CCN(c3nc(-c4cnc(N)nc4C(F)F)nc(N4CCOCC4)n3)CC2)CC1	binding	1 µM	100
CSc1cccnc1N1CCN(Cc2nc3ccccc3[nH]2)CC1	cell-free assay	1 µM	100
COc1cnc(Nc2cccc(S(N)(=O)=O)c2)nc1N1CCN(c2ccccc2)C(=O)C1	binding	1 µM	100
O=C(NCCCN1CCOCC1)c1ccc(Nc2nccc(-c3cc4ccccc4s3)n2)cc1	binding	1 µM	57
O=C(Nc1c[nH]nc1C(=O)NC1CCNCC1)c1cc(F)cc(F)c1	binding	1 µM	86
CN(C)c1nccc(-c2cnc3ncccn23)n1	binding	1 µM	100
CNCc1ccccc1-c1csc([C@H](C)Nc2nc(C)nc3cc(OC)c(OC)cc23)c1	cell-free assay	1 µM	100
c1cnn2ncc(-c3ccnc(N4CCC45COC5)n3)c2c1	binding	1 µM	91
Cc1nc(Cc2cccc(C(F)(F)F)c2)sc1-c1ccc(C(N)=O)nc1	cell-free assay	1 µM	97
CN(C)c1nccc(-c2cnn3ncccc23)n1	binding	1 µM	100
CC1=C(C#N)C(c2ccc3c(c2)c(NC(=O)c2ccccc2C)nn3C)C(C#N)=C(C)N1	cell-free assay	1 µM	100
O=C(NCCCN1CCOCC1)c1ccc(Nc2ncc(Cl)c(-c3ccc(Cl)s3)n2)cc1	binding	1 µM	33
COc1ncc2cc3ccccc3nc2c1C#N	cell-free assay	5 µM	100
C[C@H]1CCN(c2nccc(-c3cnn4ncccc34)n2)C1	binding	1 µM	90
C[C@@H](c1ccc(-n2cnc3c(N)ncnc32)cc1)N1CCc2nn(C)c(Cc3ccccc3)c2C1=O	binding	0.1 µM	86
